Measured values gathered from unrelated publications.
Protocols differ between the studies behind these lines.
Target: Myosin light chain kinase family member 4 (MYLK4, Homo sapiens, UniProt Q86YV6)
One construct used (Q86YV6 1-388): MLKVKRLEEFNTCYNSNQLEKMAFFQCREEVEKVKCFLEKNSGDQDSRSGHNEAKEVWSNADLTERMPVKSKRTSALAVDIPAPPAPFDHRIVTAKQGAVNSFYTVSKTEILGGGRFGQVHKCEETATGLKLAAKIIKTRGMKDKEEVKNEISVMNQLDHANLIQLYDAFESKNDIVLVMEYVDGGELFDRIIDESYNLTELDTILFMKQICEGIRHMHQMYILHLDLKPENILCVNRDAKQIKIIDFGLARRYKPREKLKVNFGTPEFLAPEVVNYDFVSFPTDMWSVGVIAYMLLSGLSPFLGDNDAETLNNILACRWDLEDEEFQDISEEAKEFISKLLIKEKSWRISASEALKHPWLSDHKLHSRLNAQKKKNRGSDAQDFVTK

| Structure (SMILES) | assay | setting | remaining binding [%] |
| --- | --- | --- | --- |
| CN(CCCC(F)(F)F)c1nccc(-c2cnn3ncccc23)n1 | binding | 1 µM | 100 |
| CCC(=O)N[C@@H]1CC[C@H](C(=O)N(C)c2ccc(-c3nc4ccccc4o3)cc2)C1 | cell-free assay, competition with immobilised ligand | 1 µM | 100 |
| c1cncc(-c2cccc(Nc3nccc(NC4CCCCC4)n3)c2)c1 | binding, competition with immobilised ligand | 10 µM | 51 |
| Nc1cnc(N2CCc3cc(S(=O)(=O)Nc4c(F)cc(Cl)cc4F)cc(N4CCCC4=O)c32)nc1 | cell-free assay, competition with immobilised ligand | 1 µM | 100 |
| C[C@@H]1CCN(c2nccc(-c3cnn4ncccc34)n2)C1 | binding | 1 µM | 100 |
| C[C@H](c1cccc(C#N)c1)n1cc(Cl)cc(C(N)=O)c1=N | cell-free assay, competition with immobilised ligand | 1 µM | 100 |
| COc1ccnn2ncc(-c3ccnc(N(C)C)n3)c12 | binding | 1 µM | 100 |
| O=C(c1ccc(Nc2ncc(Cl)c(-c3cc4ccccc4s3)n2)cc1)N1CCC(N2CCCC2)CC1 | binding, competition with immobilised ligand | 1 µM | 0.1 |
| CS(=O)(=O)N1CCCC(NC(=O)[C@H](CCC2CCCCC2)NC(=O)c2ccc(CNc3ncnc4c3nnn4-c3ccccc3)cc2)C1 (stereo partly shown) | cell-free assay, competition with immobilised ligand | 0.1 µM | 100 |
| COc1ncc2cc3ccccc3nc2c1C#N | cell-free assay, competition with immobilised ligand | 5 µM | 93 |
| O=C(c1ccc(Nc2ncc(Cl)c(-c3ccc(Cl)s3)n2)cc1)N1CCC(N2CCCC2)CC1 | binding, competition with immobilised ligand | 1 µM | 0 |
| O=C(Nc1c[nH]nc1C(=O)NC1CCNCC1)c1cc(F)cc(F)c1 | binding, competition with immobilised ligand | 1 µM | 100 |
| c1cnn2ncc(-c3ccnc(N4CCC45COC5)n3)c2c1 | binding | 1 µM | 78 |
| COc1cnc(Nc2cccc(S(N)(=O)=O)c2)nc1N1CCN(c2ccccc2)CC1 | binding, competition with immobilised ligand | 1 µM | 100 |
| COc1ccc2c(c1)O[C@@H](c1ccc(OC)c(OC)c1)C[C@H]2NC(=O)C1(c2ccc3c(c2)OC(F)(F)O3)CC1 | cell-free assay, competition with immobilised ligand | 1 µM | 97 |
| N[C@@H]1CCN(c2nccc(-c3cnn4ncccc34)n2)C1 | binding | 1 µM | 100 |
| CNC(=O)Nc1ccc2c(c1)CC[C@@]21OC(=O)N(CC(=O)N(Cc2ccc(F)cc2)[C@@H](C)C(F)(F)F)C1=O | cell-free assay, competition with immobilised ligand | 1 µM | 70 |
| CNC(=O)[C@@H]1CC[C@@H](n2c(-c3ccc4cnccc4c3)nc3ccc(C(=O)NCc4cccc(C(N)=O)c4)cc32)C1 | binding, competition with immobilised ligand | 1 µM | 100 |
| O=C(c1ccc(Nc2nccc(-c3cc4ccccc4s3)n2)cc1)N1CCC(N2CCCC2)CC1 | binding, competition with immobilised ligand | 1 µM | 0.1 |
